Experiment [1] has as its system HUVEC. The experiment in a line: Antiangiogenic activity in human HUVEC cells assessed as inhibition of cell migration at 50 uM. Format: functional. The procedure, abridged: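 Real-time impedance migration: upper chamber coated with fibronectin (20μg/ml), 45,000 HUVEC/well (passages 2–7) added with or without peptide at 50 μM; fully supplemented medium below as chemoattractant; migration read as cell index from sensors under porous membrane. Duplicate experiments, each averaging three same-plate replicates; percent inhibition versus vehicle control.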

In experiment [2] the test system is HUVEC. The experiment in a line: Antiangiogenic activity in human HUVEC cells assessed as inhibition of cell adhesion at 100 uM upto 3 hrs by migration assay. It counts as functional. The procedure, abridged: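 HUVEC (passages 2–7, EGM-2, 37°C, 5% CO2) seeded at 25,000 cells/well in single-compartment impedance E-plates with or without peptide at 100 μM; adhesion tracked as change in cell index amplitude over 3 hours. Two biological replicates, each the mean of three same-plate technical replicates; expressed as percent inhibition relative to vehicle control.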

For experiment [3], the system named is HUVEC. In words: Antiangiogenic activity in human HUVEC cells assessed as inhibition of cell proliferation at 100 uM after 72 hrs by WST-1-based colorimetric assay. It counts as functional. In short, it runs like this:
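HUVEC (passages 2–7) plated at 2000 cells/well, peptide 100 μM added in fully supplemented medium to adherent cells for 72 hours; WST-1 then applied in serum-free medium for four hours and absorbance read at 450 nm. Two biological replicates, each mean of three technical replicates; percent inhibition relative to vehicle control.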
On the technique in general: Tetrazolium assays rely on reduction of a dye to a coloured formazan, in cell work by metabolically active cells.

The test system of experiment [4] is HUVEC. The experiment in a line: Antiangiogenic activity in human HUVEC cells assessed as inhibition of tube structure formation at 100 uM relative to control. Format: functional, cell-based. The procedure, abridged:
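Wells coated with reduced growth factor basement membrane matrix, gelled 30 minutes at 37 °C; HUVEC seeded on gel at 15,000 cells/well with or without peptide (100 μM), control receiving equal DMSO vehicle. Incubated overnight at 37 °C, 5% CO2; tube structures imaged by camera on inverted microscope.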

The source made the active and inactive calls. The calls are words filed in the database; no cut-off is given here. Square brackets hold non-standard residues; d marks the D form. Peptide text beside a SMILES is read from it. Abu = CC[C@H](N)C(=O)O

The values that follow come from ChEMBL document CHEMBL1828610, “Novel peptide-specific quantitative structure-activity relationship (QSAR) analysis applied to collagen IV peptides with antiangiogenic activity” (2011).

The term inhibition denotes the change of the read-out against control, counted positive when it falls.

Consider `CC[C@H](NC(=O)[C@H](Cc1ccccc1)NC(=O)[C@H](CCSC)NC(=O)[C@H](C)NC(=O)[C@@H]1CCCN1C(=O)[C@H](CCSC)NC(=O)[C@@H](NC(=O)[C@H](CO)NC(=O)[C@H](Cc1ccccc1)NC(=O)[C@H](CCCNC(=N)N)NC(=O)[C@H](CCCNC(=N)N)NC(=O)[C@@H](N)CC(C)C)[C@@H](C)O)C(=O)N[C@@H](CC(N)=O)C(=O)N[C@H](C(=O)N[C@@H](CC(N)=O)C(=O)N[C@@H](CC(N)=O)C(=O)N[C@H](C(=O)N[C@@H](CC)C(=O)N[C@@H](CC(N)=O)C(=O)N[C@@H](Cc1ccccc1)C(=O)O)C(C)C)[C@@H](C)CC` (H-LRRFSTMPAMF[Abu]NINNV[Abu]NF-OH), for which, in experiment [1], the inhibition at 50 µM is 99.8%. In addition, the inhibition at 100 µM in experiment [2] is 95.6%; in experiment [3], 65.4%.
As to `CC[C@H](NC(=O)[C@@H](NC(=O)[C@H](CC(N)=O)NC(=O)[C@H](CC(N)=O)NC(=O)[C@@H](NC(=O)[C@@H](N)CC(N)=O)[C@@H](C)CC)C(C)C)C(=O)N[C@@H](CC(N)=O)C(=O)N[C@@H](Cc1ccccc1)C(=O)O` (H-NINNV[Abu]NF-OH), the inhibition at 50 µM in experiment [1] is 31.6%. The inhibition at 100 µM in experiment [2] is 70.8%; in experiment [3], 24.2%.
For H-LRRFSTMPFMF-OH, in experiment [1], the inhibition at 50 µM was -14.2%. For the same molecule, the inhibition at 100 µM in experiment [2] is -2.6%; in experiment [3], 2.97%.
Turning to `CC[C@H](NC(=O)[C@H](Cc1ccccc1)NC(=O)[C@H](C)NC(=O)[C@H](Cc1ccccc1)NC(=O)[C@@H]1CCCN1C(=O)[C@H](CCSC)NC(=O)[C@@H](NC(=O)[C@H](CO)NC(=O)[C@H](Cc1ccccc1)NC(=O)[C@H](CCCNC(=N)N)NC(=O)[C@H](CCCNC(=N)N)NC(=O)[C@@H](N)CC(C)C)[C@@H](C)O)C(=O)N[C@@H](CC(N)=O)C(=O)N[C@H](C(=O)N[C@@H](CC(N)=O)C(=O)N[C@@H](CC(N)=O)C(=O)N[C@H](C(=O)N[C@@H](CC)C(=O)N[C@@H](CC(N)=O)C(=O)N[C@@H](Cc1ccccc1)C(=O)O)C(C)C)[C@@H](C)CC` (H-LRRFSTMPFAF[Abu]NINNV[Abu]NF-OH), in experiment [1], the inhibition at 50 µM was found to be 99.6%. In addition, the values for the inhibition at 100 µM in experiment [2] and in experiment [3] were 98.3% and 63.6%, respectively.
With H-LRRFSTMP-OH, the inhibition at 50 µM in experiment [1] was -20.1%. In addition, the inhibition at 100 µM is -0.14% in experiment [2] and 7.02% in experiment [3]. Also, in experiment [4], the inhibition entry is “Active”.
Regarding H-LRRFSTMPFMFININNVINF-OH, in experiment [1], the inhibition at 50 µM was determined as 92.9%. In addition, the inhibition at 100 µM in experiment [2] is 98.6%; in experiment [3] it was 73.2%.
With H-LRRFSTMPFMFSNINNVSNF-OH, the inhibition at 50 µM in experiment [1] stood at 92.6%. Also, the inhibition at 100 µM in experiment [2] was determined as 98%; in experiment [3], 50.5%.
`CC[C@H](NC(=O)[C@H](Cc1ccccc1)NC(=O)[C@H](CCSC)NC(=O)[C@@H](N)Cc1ccccc1)C(=O)N[C@@H](CC(N)=O)C(=O)N[C@H](C(=O)N[C@@H](CC(N)=O)C(=O)N[C@@H](CC(N)=O)C(=O)N[C@H](C(=O)N[C@@H](CC)C(=O)N[C@@H](CC(N)=O)C(=O)N[C@@H](Cc1ccccc1)C(=O)O)C(C)C)[C@@H](C)CC` (H-FMF[Abu]NINNV[Abu]NF-OH): the inhibition at 50 µM in experiment [1] was -16.6%. The results for the inhibition at 100 µM in experiment [2] and in experiment [3] were 66.2% and 28.3%, respectively.
For `CC[C@H](NC(=O)[C@H](Cc1ccccc1)NC(=O)[C@H](CCSC)NC(=O)[C@H](Cc1ccccc1)NC(=O)[C@@H]1CCCN1C(=O)[C@H](CCSC)NC(=O)[C@@H](NC(=O)[C@H](CO)NC(=O)[C@H](Cc1ccccc1)NC(=O)[C@H](CCCNC(=N)N)NC(=O)[C@H](CCCNC(=N)N)NC(=O)[C@@H](N)CC(C)C)[C@@H](C)O)C(=O)N[C@@H](CC(N)=O)C(=O)N[C@H](C(=O)N[C@@H](CC(N)=O)C(=O)N[C@@H](CC(N)=O)C(=O)N[C@H](C(=O)N[C@@H](CC)C(=O)N[C@@H](CC(N)=O)C(=O)N[C@@H](Cc1ccccc1)C(=O)O)C(C)C)[C@@H](C)CC` (H-LRRFSTMPFMF[Abu]NINNV[Abu]NF-OH), in that order: 97%, 98.5% and 69.7%.
On to `CC[C@H](NC(=O)[C@@H](N)Cc1ccccc1)C(=O)N[C@@H](CC(N)=O)C(=O)N[C@H](C(=O)N[C@@H](CC(N)=O)C(=O)O)[C@@H](C)CC` (H-F[Abu]NIN-OH), for which the inhibition at 50 µM in experiment [1] was -23.7%. In addition, the inhibition at 100 µM in experiment [2] worked out at 3.45%; in experiment [3] it was 8.17%.
Turning to `CC[C@H](NC(=O)[C@H](C)NC(=O)[C@H](CCSC)NC(=O)[C@H](Cc1ccccc1)NC(=O)[C@@H]1CCCN1C(=O)[C@H](CCSC)NC(=O)[C@@H](NC(=O)[C@H](CO)NC(=O)[C@H](Cc1ccccc1)NC(=O)[C@H](CCCNC(=N)N)NC(=O)[C@H](CCCNC(=N)N)NC(=O)[C@@H](N)CC(C)C)[C@@H](C)O)C(=O)N[C@@H](CC(N)=O)C(=O)N[C@H](C(=O)N[C@@H](CC(N)=O)C(=O)N[C@@H](CC(N)=O)C(=O)N[C@H](C(=O)N[C@@H](CC)C(=O)N[C@@H](CC(N)=O)C(=O)N[C@@H](Cc1ccccc1)C(=O)O)C(C)C)[C@@H](C)CC` (H-LRRFSTMPFMA[Abu]NINNV[Abu]NF-OH), the inhibition at 50 µM in experiment [1] came to 99.6%. For the same molecule, the inhibition at 100 µM is 99.3% in experiment [2] and 65.1% in experiment [3].
For `CC[C@H](NC(=O)[C@H](Cc1ccccc1)NC(=O)[C@H](CCSC)NC(=O)[C@H](Cc1ccccc1)NC(=O)[C@@H]1CCCN1C(=O)[C@H](CCSC)NC(=O)[C@@H](NC(=O)[C@@H](N)CO)[C@@H](C)O)C(=O)N[C@@H](CC(N)=O)C(=O)N[C@H](C(=O)N[C@@H](CC(N)=O)C(=O)N[C@@H](CC(N)=O)C(=O)N[C@H](C(=O)N[C@@H](CC)C(=O)N[C@@H](CC(N)=O)C(=O)N[C@@H](Cc1ccccc1)C(=O)O)C(C)C)[C@@H](C)CC` (H-STMPFMF[Abu]NINNV[Abu]NF-OH), the inhibition at 50 µM in experiment [1] was -24.5%. The inhibition at 100 µM came out at 6.82% in experiment [2] and 13.8% in experiment [3].
For H-LRRFSTMPFMFVNINNVVNF-OH, in experiment [1], the inhibition at 50 µM was determined as 98.8%. Moreover, the inhibition at 100 µM in experiment [2] worked out at 95.1%; in experiment [3], 62.2%. Further, the inhibition entry in experiment [4] is “Active”.
On to `CC[C@H](C)[C@H](NC(=O)[C@H](CC(N)=O)NC(=O)[C@@H](NC(=O)[C@H](Cc1ccccc1)NC(=O)[C@H](C)NC(=O)[C@H](Cc1ccccc1)NC(=O)[C@@H]1CCCN1C(=O)[C@H](CCSC)NC(=O)[C@@H](NC(=O)[C@H](CO)NC(=O)[C@H](Cc1ccccc1)NC(=O)[C@H](CCCNC(=N)N)NC(=O)[C@H](CCCNC(=N)N)NC(=O)[C@@H](N)CC(C)C)[C@@H](C)O)[C@@H](C)CC)C(=O)N[C@@H](CC(N)=O)C(=O)N[C@@H](CC(N)=O)C(=O)N[C@H](C(=O)N[C@H](C(=O)N[C@@H](CC(N)=O)C(=O)N[C@@H](Cc1ccccc1)C(=O)O)[C@@H](C)CC)C(C)C`, for which the inhibition at 50 µM in experiment [1] amounted to 69.3%. Also, the inhibition at 100 µM turned out to be 94.8% in experiment [2] and 46.6% in experiment [3]. Further, the inhibition result in experiment [4] was “Active”.
Turning to H-LRRFSTMPFMFGNINNVGNF-OH, in experiment [1], the inhibition at 50 µM worked out at 87.9%. In addition, the inhibition at 100 µM in experiment [2] came to 97.8%; in experiment [3], 25.7%.
Taken in the same sequence, the figures for `CC[C@H](C)[C@H](NC(=O)[C@H](CC(N)=O)NC(=O)[C@H](CS)NC(=O)[C@H](Cc1ccccc1)NC(=O)[C@H](CCSC)NC(=O)[C@H](Cc1ccccc1)NC(=O)[C@@H]1CCCN1C(=O)[C@H](CCSC)NC(=O)[C@@H](NC(=O)[C@H](CO)NC(=O)[C@H](Cc1ccccc1)NC(=O)[C@H](CCCNC(=N)N)NC(=O)[C@H](CCCNC(=N)N)NC(=O)[C@@H](N)CC(C)C)[C@@H](C)O)C(=O)N[C@@H](CC(N)=O)C(=O)N[C@@H](CC(N)=O)C(=O)N[C@H](C(=O)N[C@@H](CS)C(=O)N[C@@H](CC(N)=O)C(=O)N[C@@H](Cc1ccccc1)C(=O)O)C(C)C` (H-LRRFSTMPFMFCNINNVCNF-OH) were 91%, 96.2% and 67.5%.
For H-LNRFSTMPF-OH, in that order: -16.1%, 0.32% and 6.35%.
`CC[C@H](NC(=O)[C@@H](NC(=O)[C@H](CC(N)=O)NC(=O)[C@H](CC(N)=O)NC(=O)[C@@H](NC(=O)[C@H](CC(N)=O)NC(=O)[C@H](CC)NC(=O)[C@@H](N)Cc1ccccc1)[C@@H](C)CC)C(C)C)C(=O)N[C@@H](CC(N)=O)C(=O)O` (H-F[Abu]NINNV[Abu]N-OH): the inhibition at 50 µM in experiment [1] is 40.4%. Further, the inhibition at 100 µM in experiment [2] came out at 77.5%; in experiment [3], 20.6%.
Turning to H-LRRFSTMPFMFANINNVANF-OH, in experiment [1], the inhibition at 50 µM worked out at 99.6%. Besides, the values for the inhibition at 100 µM in experiment [2] and in experiment [3] were 98.2% and 48.6%, respectively.
Turning to H-LRRFSTMPFMFTNINNVTNF-OH, in experiment [1], the inhibition at 50 µM amounted to 96.1%. Further, the inhibition at 100 µM in experiment [2] was found to be 98.7%; in experiment [3], 59.1%.
